Measured values taken from article PMC12429009 (The FASEB Journal, 2025).
“Also recorded” adds a separate entry of the source.

Legend:
native gel or EMSA = biological target: the molecule itself; assay: native gel or EMSA
14‐3‐3 = details: ref 16 (Ramteke et al.); cited from earlier work
[1] = test system: FAM‐labeled peptides (mode2 phosphopeptide); assay: Peptide binding ability of 14‐3‐3ζ mutant proteins by fluorescence polarization; details: FP; FAM‐labeled peptide 62.5 nM, protein 8 to 0.0625 μM, 25°C, 30 min
Procedure, shortened: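 Untagged 14‑3‑3ζ mutants (E. coli BL21 DE3; Ni‑NTA, SEC, TEV cleavage) in 50 mM Na‑HEPES pH 8.0, 150 mM NaCl, 10% glycerol. Protein titrated 8 to 0.0625 μM against constant 62.5 nM N‑terminal FAM‑labeled phosphopeptide. Incubated 30 min at 25°C in the dark before anisotropy reading; K_D fitted.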

[2] = Oligomeric status by native PAGE; assay type: physicochemical; details: 15 μg protein, 10% native gel (legend: 12%), Coomassie blue
Procedure, shortened: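 Purified untagged 14‐3‐3ζ WT and mutant apoproteins (E. coli‐expressed, Ni‐NTA plus size exclusion, TEV‐cleaved), buffer‐exchanged into 50 mM Na‐HEPES pH 8.0, 150 mM NaCl, 10% glycerol, then run under nondenaturing conditions. Migration read as monomer or dimer.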

[3] = test system: 14‐3‐3ζ WT and mutant proteins; assay: ATPase activity; assay type: biochemical, human; details: 10 μM protein, 1 mM ATP, 37°C, 2 h; three independent experiments

| Molecule | stoichiometry N (native gel or EMSA) | migration on native PAGE / oligomeric state [2] | further results |
| --- | --- | --- | --- |
| 14-3-3ζ E180A (natural protein, human, UniProt P63104 1-245, looked up) MDKNELVQKAKLAEQAERYDDMAACMKSVTEQGAELSNEERNLLSVAYKNVVGARRSSWRVVSSIEQKTEGAEKKQQMAREYREKIETELRDICNDVLSLLEKFLIPNASQAESKVFYLKMKGDYYRYLAEVAAGDDKKGIVDQSQQAYQEAFEISKKEMQPTHPIRLGLALNFSVFYYAILNSPEKACSLAKTAFDEAIAELDTLSEESYKDSTLIMQLLRDNLTLWTSDTQGDEAEAGEGGEN | 2 | – | – |
| 14-3-3ζ R55A (natural protein, human, UniProt P63104 1-245, looked up) MDKNELVQKAKLAEQAERYDDMAACMKSVTEQGAELSNEERNLLSVAYKNVVGAARSSWRVVSSIEQKTEGAEKKQQMAREYREKIETELRDICNDVLSLLEKFLIPNASQAESKVFYLKMKGDYYRYLAEVAAGDDKKGIVDQSQQAYQEAFEISKKEMQPTHPIRLGLALNFSVFYYEILNSPEKACSLAKTAFDEAIAELDTLSEESYKDSTLIMQLLRDNLTLWTSDTQGDEAEAGEGGEN | 2 | – | – |
| 14-3-3ζ D124A (natural protein, human, UniProt P63104 1-245, looked up) MDKNELVQKAKLAEQAERYDDMAACMKSVTEQGAELSNEERNLLSVAYKNVVGARRSSWRVVSSIEQKTEGAEKKQQMAREYREKIETELRDICNDVLSLLEKFLIPNASQAESKVFYLKMKGAYYRYLAEVAAGDDKKGIVDQSQQAYQEAFEISKKEMQPTHPIRLGLALNFSVFYYEILNSPEKACSLAKTAFDEAIAELDTLSEESYKDSTLIMQLLRDNLTLWTSDTQGDEAEAGEGGEN | 2 | – | – |
| 14-3-3ζ E131A (natural protein, human, UniProt P63104 1-245, looked up) MDKNELVQKAKLAEQAERYDDMAACMKSVTEQGAELSNEERNLLSVAYKNVVGARRSSWRVVSSIEQKTEGAEKKQQMAREYREKIETELRDICNDVLSLLEKFLIPNASQAESKVFYLKMKGDYYRYLAAVAAGDDKKGIVDQSQQAYQEAFEISKKEMQPTHPIRLGLALNFSVFYYEILNSPEKACSLAKTAFDEAIAELDTLSEESYKDSTLIMQLLRDNLTLWTSDTQGDEAEAGEGGEN | 2 | – | – |
| 14-3-3ζ N173V (natural protein, human, UniProt P63104 1-245, looked up) MDKNELVQKAKLAEQAERYDDMAACMKSVTEQGAELSNEERNLLSVAYKNVVGARRSSWRVVSSIEQKTEGAEKKQQMAREYREKIETELRDICNDVLSLLEKFLIPNASQAESKVFYLKMKGDYYRYLAEVAAGDDKKGIVDQSQQAYQEAFEISKKEMQPTHPIRLGLALVFSVFYYEILNSPEKACSLAKTAFDEAIAELDTLSEESYKDSTLIMQLLRDNLTLWTSDTQGDEAEAGEGGEN | 2 | – | – |
| 14-3-3ζ F117AN173V (natural protein, human, UniProt P63104 1-245, looked up) MDKNELVQKAKLAEQAERYDDMAACMKSVTEQGAELSNEERNLLSVAYKNVVGARRSSWRVVSSIEQKTEGAEKKQQMAREYREKIETELRDICNDVLSLLEKFLIPNASQAESKVAYLKMKGDYYRYLAEVAAGDDKKGIVDQSQQAYQEAFEISKKEMQPTHPIRLGLALVFSVFYYEILNSPEKACSLAKTAFDEAIAELDTLSEESYKDSTLIMQLLRDNLTLWTSDTQGDEAEAGEGGEN | 2 | – | – |
| 14-3-3ζ E131AN173V (natural protein, human, UniProt P63104 1-245, looked up) MDKNELVQKAKLAEQAERYDDMAACMKSVTEQGAELSNEERNLLSVAYKNVVGARRSSWRVVSSIEQKTEGAEKKQQMAREYREKIETELRDICNDVLSLLEKFLIPNASQAESKVFYLKMKGDYYRYLAAVAAGDDKKGIVDQSQQAYQEAFEISKKEMQPTHPIRLGLALVFSVFYYEILNSPEKACSLAKTAFDEAIAELDTLSEESYKDSTLIMQLLRDNLTLWTSDTQGDEAEAGEGGEN | 2 | – | – |
| 14-3-3ζ E180AN173V (natural protein, human, UniProt P63104 1-245, looked up) MDKNELVQKAKLAEQAERYDDMAACMKSVTEQGAELSNEERNLLSVAYKNVVGARRSSWRVVSSIEQKTEGAEKKQQMAREYREKIETELRDICNDVLSLLEKFLIPNASQAESKVFYLKMKGDYYRYLAEVAAGDDKKGIVDQSQQAYQEAFEISKKEMQPTHPIRLGLALVFSVFYYAILNSPEKACSLAKTAFDEAIAELDTLSEESYKDSTLIMQLLRDNLTLWTSDTQGDEAEAGEGGEN | 2 | – | – |
| R55A: 14‐3‐3ζ dimer interface mutant (protein, left off: His6, end not stated, cleaved) MDKNELVQKAKLAEQAERYDDMAACMKSVTEQGAELSNEERNLLSVAYKNVVGAARSSWRVVSSIEQKTEGAEKKQQMAREYREKIETELRDICNDVLSLLEKFLIPNASQAESKVFYLKMKGDYYRYLAEVAAGDDKKGIVDQSQQAYQEAFEISKKEMQPTHPIRLGLALNFSVFYYEILNSPEKACSLAKTAFDEAIAELDTLSEESYKDSTLIMQLLRDNLTLWTSDTQGDEAEAGEGGEN | – | migrated as dimers | ATPase activity (earlier study) (14‐3‐3): reduction in ATP binding and hydrolysis; also recorded: ATPase defective mutant; also recorded: decrease in the ATPase activity; peptide binding of 14‐3‐3ζ mutant protein (in words) [1]: bind all peptides with the same affinity as the WT |
| Y82AN173V: 14‐3‐3ζ double mutant, monomer (protein, left off: His6, end not stated, cleaved) MDKNELVQKAKLAEQAERYDDMAACMKSVTEQGAELSNEERNLLSVAYKNVVGARRSSWRVVSSIEQKTEGAEKKQQMAREAREKIETELRDICNDVLSLLEKFLIPNASQAESKVFYLKMKGDYYRYLAEVAAGDDKKGIVDQSQQAYQEAFEISKKEMQPTHPIRLGLALVFSVFYYEILNSPEKACSLAKTAFDEAIAELDTLSEESYKDSTLIMQLLRDNLTLWTSDTQGDEAEAGEGGEN | – | could be monomeric in nature | ATPase activity (in words, compared with WT) [3]: some ATPase activity (less than the WT); ATPase activity as percentage of the N173V mutant [3]: 20%; reduction in ATPase activity compared with N173V [3]: 80% |
| E131A (protein, left off: His6, end not stated, cleaved) MDKNELVQKAKLAEQAERYDDMAACMKSVTEQGAELSNEERNLLSVAYKNVVGARRSSWRVVSSIEQKTEGAEKKQQMAREYREKIETELRDICNDVLSLLEKFLIPNASQAESKVFYLKMKGDYYRYLAAVAAGDDKKGIVDQSQQAYQEAFEISKKEMQPTHPIRLGLALNFSVFYYEILNSPEKACSLAKTAFDEAIAELDTLSEESYKDSTLIMQLLRDNLTLWTSDTQGDEAEAGEGGEN | – | migrated as dimers | ATPase activity (in words, compared with WT) [3]: made no difference to the ATPase activity |
| E180A: 14‐3‐3ζ amphipathic pocket mutant (protein, left off: His6, end not stated, cleaved) MDKNELVQKAKLAEQAERYDDMAACMKSVTEQGAELSNEERNLLSVAYKNVVGARRSSWRVVSSIEQKTEGAEKKQQMAREYREKIETELRDICNDVLSLLEKFLIPNASQAESKVFYLKMKGDYYRYLAEVAAGDDKKGIVDQSQQAYQEAFEISKKEMQPTHPIRLGLALNFSVFYYAILNSPEKACSLAKTAFDEAIAELDTLSEESYKDSTLIMQLLRDNLTLWTSDTQGDEAEAGEGGEN | – | migrated as dimers | ATPase activity (in words, compared with WT) [3]: made no difference to the ATPase activity |
| F117AN173V (protein, left off: His6, end not stated, cleaved) MDKNELVQKAKLAEQAERYDDMAACMKSVTEQGAELSNEERNLLSVAYKNVVGARRSSWRVVSSIEQKTEGAEKKQQMAREYREKIETELRDICNDVLSLLEKFLIPNASQAESKVAYLKMKGDYYRYLAEVAAGDDKKGIVDQSQQAYQEAFEISKKEMQPTHPIRLGLALVFSVFYYEILNSPEKACSLAKTAFDEAIAELDTLSEESYKDSTLIMQLLRDNLTLWTSDTQGDEAEAGEGGEN | – | migrated as dimers | – |
| E131AN173V: 14‐3‐3ζ double mutant (protein, left off: His6, end not stated, cleaved) MDKNELVQKAKLAEQAERYDDMAACMKSVTEQGAELSNEERNLLSVAYKNVVGARRSSWRVVSSIEQKTEGAEKKQQMAREYREKIETELRDICNDVLSLLEKFLIPNASQAESKVFYLKMKGDYYRYLAAVAAGDDKKGIVDQSQQAYQEAFEISKKEMQPTHPIRLGLALVFSVFYYEILNSPEKACSLAKTAFDEAIAELDTLSEESYKDSTLIMQLLRDNLTLWTSDTQGDEAEAGEGGEN | – | migrated as dimers | – |
| E131AE180A: 14‐3‐3ζ double mutant (protein, UniProt P63104 1-245, looked up, variant E131A E180A) 14-3-3 protein zeta/delta: MDKNELVQKAKLAEQAERYDDMAACMKSVTEQGAELSNEERNLLSVAYKNVVGARRSSWRVVSSIEQKTEGAEKKQQMAREYREKIETELRDICNDVLSLLEKFLIPNASQAESKVFYLKMKGDYYRYLAAVAAGDDKKGIVDQSQQAYQEAFEISKKEMQPTHPIRLGLALNFSVFYYAILNSPEKACSLAKTAFDEAIAELDTLSEESYKDSTLIMQLLRDNLTLWTSDTQGDEAEAGEGGEN | – | – | ATPase activity (in words, compared with WT) [3]: decreased dramatically |
